Activity calls are given as the source filed them. The calls are words filed in the database; no cut-off is given here.
Legend:
[1] = Inhibition of Proteus mirabilis 543 urease at pH 5.5 assessed as reduction in ammonia production using urea as substrate preincubated for 120 mins followed by substrate addition measured after 15 mins by NaOH-hypochlorite method; conditions: read-out: IC50
Method in brief: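 Intact Proteus mirabilis cells were preincubated with inhibitors in PBS for 2 h, then tested at pH 5.5, matching urine acidity, with 5 mM urea. IC50 was determined.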

[2] = Inhibition of Proteus mirabilis 543 urease at pH 5.5 assessed as reduction in ammonia production using urea as substrate measured after 15 mins by NaOH-hypochlorite method; conditions: read-out: IC50
Method in brief: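 Intact Proteus mirabilis cells were tested at pH 5.5, matching physiological urine, with 5 mM urea. Inhibitors were added without preincubation, and IC50 was determined.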

[3] = Inhibition of Sporosarcina pasteurii CCM 2056 urease assessed as reduction in ammonia production using urea as substrate measured for 120 mins by phenol-hypochlorite method; conditions: read-out: Ki
Sporosarcina pasteurii [4] = assay: Reversible inhibition of Sporosarcina pasteurii CCM 2056 urease assessed as reduction in ammonia production by measuring recovery of enzyme activity at 10 times IC50 preincubated for 60 mins followed by 100-fold dilution in to PBS containing urea as substrate by Berthelot colorimetric assay relative to control; parameters: Activity: scale not given: the % may be the effect or the level left
[5] = Glutathione reactivity in pH 7.4 PBS measured after 6 to 36 hrs in presence of 1.375 mmol GSH by DTNB reagent based spectrophotometric method
Method in brief: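 Glutathione served as a model reactive-thiol compound. Unreacted GSH was quantified spectrophotometrically by a modified Ellman method, and reaction progress was followed over time up to 36 h.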

Sporosarcina pasteurii [6] = assay: Competitive inhibition of Sporosarcina pasteurii CCM 2056 urease assessed as reduction in ammonia production preincubated with enzyme followed by addition of varying levels of urea as substrate measured for 120 mins by Lineweaver-Burk plot analysis
Proteus mirabilis = assay: Inhibition of Proteus mirabilis 543 urease at pH 5.5 assessed as reduction in ammonia production using urea as substrate followed by substrate addition by NaOH-hypochlorite method; conditions: TDE = time-dependent effect
[7] = Inhibition of Sporosarcina pasteurii CCM 2056 urease assessed as reduction in ammonia production by measuring steady state enzyme-inhibitor complex using urea as substrate measured for 120 mins by phenol-hypochlorite method; conditions: read-out: Ki
[8] = Glutathione reactivity after 36 hrs in presence of 10 mM GSH by 1H NMR analysis
[9] = Inhibition of Sporosarcina pasteurii CCM 2056 urease assessed as reduction in ammonia production by measuring initial state enzyme-inhibitor complex using urea as substrate measured for 120 mins by phenol-hypochlorite method; conditions: read-out: Ki
Sporosarcina pasteurii [10] = assay: Time-dependent Sporosarcina pasteurii CCM 2056 urease assessed as reduction in ammonia production using urea as substrate by phenol-hypochlorite method
Papain (Carica papaya) [11] = target: T1, Papain (Carica papaya) (UniProt P00784); assay: Inhibition of Carica papaya papain at 0.1 to 0.25 mM using BzArgOEt as substrate measured for 30 mins
T1 sequence (whole entry): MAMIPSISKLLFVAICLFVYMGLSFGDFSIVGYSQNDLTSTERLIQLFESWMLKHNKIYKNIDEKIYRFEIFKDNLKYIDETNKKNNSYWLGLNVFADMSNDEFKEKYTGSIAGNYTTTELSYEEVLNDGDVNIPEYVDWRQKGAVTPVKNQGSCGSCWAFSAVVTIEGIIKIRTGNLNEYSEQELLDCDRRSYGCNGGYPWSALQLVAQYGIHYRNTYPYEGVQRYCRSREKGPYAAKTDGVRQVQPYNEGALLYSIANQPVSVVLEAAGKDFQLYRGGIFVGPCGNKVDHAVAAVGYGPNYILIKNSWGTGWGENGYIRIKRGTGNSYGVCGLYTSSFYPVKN

BALB/3T3 = assay: Cytotoxicity against mouse BALB/3T3 cells assessed as reduction in cell proliferation after 72 hrs by SRB assay; assay type: cell-based; conditions: balb/3t3, 72 h
Method in brief: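 Mouse BALB/3T3 fibroblasts were scored by SRB assay, with cytotoxicity given as LC50 values.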

Papain (Carica papaya) [12] = target: T1, Papain (Carica papaya); assay: Inhibition of Carica papaya papain at 0.1 to 1 mM using BzArgOEt as substrate measured for 30 mins

Row | inhibition (Papain (Carica papaya) [11]) | Compound | IC50 [1] [µM] | IC50 [2] [µM] | Ki [3] [µM] | Activity (Sporosarcina pasteurii [4]) [%] | K [5] [M⁻¹ s⁻¹] | log K [5] | mode of inhibition (Sporosarcina pasteurii [6]) | inhibition (Proteus mirabilis) | Ki [7] [µM] | Drug metabolism [8] | Ki [9] [µM] | TDI (Sporosarcina pasteurii [10]) | LC50 (BALB/3T3) | inhibition (Papain (Carica papaya) [12])
1 | inactive | O=C(O)/C=C/c1ccccc1 [CINNAMIC ACID] | 125 | 492 | 21.5 | 40.3 | < 1.67e-06 | > -4 | Active | Tde | 23 | Metabolite not detected | 595 | Active | – | –
2 | – | O=C(O)C#CC(=O)O | 88.6 | 326 | 0.0425 | 10.9 | 0.000122 | -2.14 | Active | Tde | 0.0553 | – | 3.95 | Active | Non-Toxic | inactive
3 | – | O=C(O)/C=C/C(=O)O [FUMARIC ACID] | 65.5 | 182 | 36.5 | 39.7 | 5e-05 | -2.52 | Active | Tde | 37.1 | – | 432 | Active | Non-Toxic | inactive
